Compound activity: PubChem BioAssay, Johns Hopkins Ion Channel Center
KCNK9 block – blocks the human KCNK9 two-pore domain potassium channel; Q9NPC2; HEK293 KCNK9, FluxOR thallium flux fluorescence; hits give low values; B-score at 10 µM; 310,000 compounds, 1.2% hits;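 active means ratio B-score over 3 SD below the library mean, with starting fluorescence within 5 SD of its mean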;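 further: negative B-score means less thallium flux so channel inhibition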
KCNK3 inh – human KCNK3 channel inhibition, primary screen; O14649; CHO-KCNK3 thallium flux, FluxOR fluorescence; hits give low values; B-score at 10 µM; 340,000 compounds, 0.84% hits;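 active means B-score under library mean minus 4 SD, starting fluorescence ratio at most library mean plus 5 SD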;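 further: more negative B-score means stronger inhibition of thallium flux through KCNK3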
Target sequence (O14649 whole entry, looked up): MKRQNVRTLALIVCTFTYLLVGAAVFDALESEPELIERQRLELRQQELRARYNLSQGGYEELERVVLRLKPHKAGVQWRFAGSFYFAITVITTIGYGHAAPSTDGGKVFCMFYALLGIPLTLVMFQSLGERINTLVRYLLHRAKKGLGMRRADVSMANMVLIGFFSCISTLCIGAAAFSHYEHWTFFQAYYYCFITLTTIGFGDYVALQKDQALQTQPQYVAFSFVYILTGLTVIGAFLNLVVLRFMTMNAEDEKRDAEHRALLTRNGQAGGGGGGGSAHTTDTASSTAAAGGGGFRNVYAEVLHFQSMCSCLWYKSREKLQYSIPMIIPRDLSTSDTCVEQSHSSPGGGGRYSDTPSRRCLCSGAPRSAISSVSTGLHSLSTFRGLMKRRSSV
hERG protect – hERG (human) protection from proarrhythmic block; CHO-hERG, FluxOR thallium flux, dofetilide IC70 present; 310,000 compounds, 0.51% hits; AID 1511; Q12809; activation (rescue from dofetilide block), less the hit threshold, % at 10 µM;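 active means activation above the mean of controls blocked by dofetilide plus 5 SD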;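 further: thallium influx through hERG after potassium depolarization seen as dye fluorescence rise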
KCNQ1 act – human KCNQ1 channel potentiation or activation | P51787 | 310,000 compounds, 0.35% hits | CHO-K1 KCNQ1, thallium flux FluxOR fluorescence; hits give high values | B-score at 10 µM;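 active means fluorescence ratio B-score, a plate-corrected score, at least three library SD, with initial intensity B-score within 5 SD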
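Assay system: CHO-K1 cells stably expressing KCNQ1. Medium: assay buffer for compound exposure, DMSO matched across wells. Timing: 37 °C overnight plating, 90-min dark dye load, 20-min compound pretreatment. Signal: kinetic FluxOR fluorescence, 10 s baseline plus 110 s post-stimulus.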
KCNQ1 block – human KCNQ1 channel inhibition; P51787; CHO-K1 KCNQ1, FluxOR thallium flux fluorescence; hits give high values; B-score at 10 µM; 310,000 compounds, 1.3% hits; AID 2642;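 active means compounds whose thallium flux B-score, printed positive for inhibition, exceeds three library SD while starting fluorescence stays within three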;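 further: channel opened by potassium depolarization with thallium stimulus after 20 min compound exposure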
Active calls of the source: *. An excerpt weighted towards active compounds, which were near 3.1% of everything screened.

Nc1ccc2c(c1)C(=O)C(=O)c1ccccc1-2 was read as KCNK9 block inactive, KCNK3 inh inactive, hERG protect 6.9*, KCNQ1 act inactive and KCNQ1 block inactive.
COc1ccc(C(=O)NCC(=O)OCc2csc(-c3ccccc3)n2)cc1 was read as KCNK9 block inactive, KCNK3 inh inactive, hERG protect -7.6, KCNQ1 act inactive and KCNQ1 block inactive.
`CCCOc1ccc(OC(=O)c2ccc(Br)o2)cc1` gave KCNK9 block inactive, KCNK3 inh inactive, hERG protect 15.5*, KCNQ1 act inactive and KCNQ1 block inactive.
For Cc1ccc(C(=O)c2no[n+]([O-])c2C(=O)c2ccc(C)cc2)cc1 the results were KCNK9 block inactive, KCNK3 inh inactive, hERG protect -26.1, KCNQ1 act inactive and KCNQ1 block inactive.
`CCCCCCCCNC(=O)/C(C#N)=C/c1ccccc1[N+](=O)[O-]` gave KCNK9 block inactive, KCNK3 inh inactive, hERG protect -11.7, KCNQ1 act inactive and KCNQ1 block 7*.
For C=CCN(C(=O)C1CSC2(C)CCC(=O)N12)c1nc(-c2ccccc2)cs1 (configuration not stated) the results were KCNK9 block inactive, KCNK3 inh inactive, hERG protect -5.5, KCNQ1 act inactive and KCNQ1 block 6*.
Screening CC[C@@]1(c2ccccc2OC)ON(c2ccccc2C(F)(F)F)C1=O returned KCNK3 inh inactive.
`CCOC(=O)C1=C(C)c2ccccc2N(S(=O)(=O)C(F)(F)F)C1C(=O)OCC` (configuration not stated) gave KCNK3 inh inactive.
O=C(NC(=S)N1CCN(c2ccc(O)cc2)CC1)c1cccs1 was read as KCNK9 block inactive, KCNK3 inh inactive, hERG protect -10.5, KCNQ1 act inactive and KCNQ1 block inactive.
COc1ccc(-c2cn3cc(C(=O)NN)ccc3n2)cc1 was read as KCNK9 block inactive, KCNK3 inh inactive, hERG protect 5.2*, KCNQ1 act inactive and KCNQ1 block inactive.
For CCc1cc(C(=O)Nc2nc(-c3ccccn3)cs2)sc1C the results were KCNK3 inh -9.25*.
`CCN1CCCC(OC(=O)c2cc(-c3ccccc3Cl)nc3ccccc23)C1` (configuration not stated) gave KCNK9 block -6.66*, KCNK3 inh inactive, hERG protect -11.0, KCNQ1 act inactive and KCNQ1 block inactive.
For Cc1ccc(NS(=O)(=O)c2ccc(Br)s2)nc1 the results were KCNK9 block inactive, KCNK3 inh inactive, hERG protect 1.6, KCNQ1 act inactive and KCNQ1 block inactive.
Screening CC(c1ccccc1C(O)(c1ccccc1)c1ccccc1)N(C)C (configuration not stated) returned KCNK9 block inactive, KCNK3 inh inactive, hERG protect -2.1, KCNQ1 act 14* and KCNQ1 block inactive.
CC(C(=O)N1CCc2ccccc21)N1CCN(S(=O)(=O)c2ccc(C(F)(F)F)cc2)CC1 (configuration not stated) was read as KCNK3 inh inactive.
For Cc1cc(NC(=O)CN2C(=O)/C(=C/c3ccccc3F)SC2=S)no1 the results were KCNK9 block inactive, KCNK3 inh inactive, hERG protect -0.2, KCNQ1 act inactive and KCNQ1 block inactive.
For CCCN1CCN(c2nc(-c3cccs3)nc3ccccc23)CC1 the results were KCNK9 block inactive, KCNK3 inh inactive, hERG protect -6.4, KCNQ1 act inactive and KCNQ1 block inactive.
For COc1ccc(CN2CCN(CC3CC3)CC2CCO)c(C)c1C (configuration not stated) the results were KCNK9 block inactive, KCNK3 inh inactive, hERG protect -6.0, KCNQ1 act inactive and KCNQ1 block inactive.
Cc1ccc(S(=O)(=O)N2CCN(C(=O)COC(=O)c3ccc(O)cc3)CC2)c(C)c1 was read as KCNK9 block inactive, KCNK3 inh inactive, hERG protect -8.8, KCNQ1 act inactive and KCNQ1 block inactive.
Screening CCCCC(CC)C(=O)Nc1ccc(C)c(O)c1 (configuration not stated) returned KCNK9 block -7.48*, KCNK3 inh inactive, hERG protect -10.1, KCNQ1 act inactive and KCNQ1 block inactive.
`CC(C)(C)NS(=O)(=O)c1ccc(NC(=S)NC(=O)C2CC2)cc1` gave KCNK9 block inactive, KCNK3 inh inactive, hERG protect -7.5, KCNQ1 act inactive and KCNQ1 block inactive.
For CCOC(=O)c1c(NC(C)=O)sc2c1CCC(C=NCCCN(CC)CC)=C2Sc1ccccc1 the results were KCNK9 block -7.24*, KCNK3 inh -9.64*, hERG protect -8.3, KCNQ1 act inactive and KCNQ1 block inactive.
`CCOc1cccc(=O)c2c(C)n(-c3ccc(C(=O)O)cc3)c(C)c12` gave KCNK9 block inactive, KCNK3 inh inactive, hERG protect 4.8*, KCNQ1 act inactive and KCNQ1 block inactive.
`COc1ccc(S(N)(=O)=O)cc1C(=O)NNC(=O)c1cccc(S(=O)(=O)N2CCOCC2)c1` gave KCNK3 inh inactive.
Screening CNC(=O)NC(=O)C(NC1CCCc2ccccc21)c1ccccc1 (configuration not stated) returned KCNK9 block inactive, KCNK3 inh inactive, hERG protect -8.1, KCNQ1 act inactive and KCNQ1 block inactive.
CCOC(=O)c1cc(C(=O)OCC)c(=O)[nH]c1N1CCCC1 was read as KCNK9 block inactive, KCNK3 inh inactive, hERG protect -5.0, KCNQ1 act inactive and KCNQ1 block inactive.
`COc1ccc(/C=N/NC(=O)c2c(-c3ccccc3)noc2C)cc1` gave KCNK9 block inactive, KCNK3 inh inactive, hERG protect -6.8, KCNQ1 act inactive and KCNQ1 block inactive.
`CCOC(=O)N1CCN(C(=O)/C=C/c2ccc(OC)cc2)CC1` gave KCNK9 block inactive, KCNK3 inh inactive, hERG protect 10.1*, KCNQ1 act inactive and KCNQ1 block inactive.
Screening Nc1ccc2nc3c(=O)n(CCc4ccccc4)c(=O)[nH]c3nc2c1 returned KCNK9 block inactive, KCNK3 inh inactive, hERG protect -25.8, KCNQ1 act inactive and KCNQ1 block 8*.
Screening COCCNC(=S)Nc1ccc(Cl)c(Cl)c1 returned KCNK9 block inactive, KCNK3 inh inactive, hERG protect -10.8, KCNQ1 act inactive and KCNQ1 block 6*.
`O=C(CN1CCCN(S(=O)(=O)c2ccc(Br)s2)CC1)Nc1ccc(Cl)cc1` gave KCNK9 block inactive, KCNK3 inh -9.34*, hERG protect -11.7, KCNQ1 act inactive and KCNQ1 block inactive.
CCc1nnc(NC(=O)CCC2CCCCC2)s1 was read as KCNK9 block inactive, KCNK3 inh inactive, hERG protect -3.1, KCNQ1 act inactive and KCNQ1 block inactive.
For C#CCOCCOCCOCCNc1nc(N2CCN(C(=O)C([C@@H](C)O)n3cc([C@@H](N)CCCCN)nn3)CC2)nc(N2CCN(C(=O)[C@H](CCCN=C(N)N)n3cc(C(N)[C@@H](C)CC)nn3)CC2)n1 (some centres not stated) the results were KCNK3 inh inactive.
CCN(CC)S(=O)(=O)c1ccc(C(=O)/C=C/c2ccc(-c3ccc([N+](=O)[O-])cc3)o2)cc1 was read as KCNK9 block inactive, KCNK3 inh -9.26*, hERG protect -13.5, KCNQ1 act inactive and KCNQ1 block inactive.
